Compounds with a hit are over-represented: about 10% of the library has one in this group of screens.
WT yeast gro inh: growth inhibition of WT yeast, mitochondrial fusion screen | 2.1% of 190,000 active | inhibition, % at 10 µM | mitochondrial fusion phenotypic screen, WT strain; in the data active = inhibition above about 58%; tested in S. cerevisiae
Diaphorase act: diaphorase activation or chemical reduction counter-screen. 0.005% of 190,000 active. activation factor at 20 µM. Diaphorase/resazurin coupled assay, resorufin fluorescence, 16 min; stronger effect = higher value; 1 = vehicle wells, 0 = NADH-free wells;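 active = diaphorase activity raised at least twofold by the compound at 20 µM; inactive = activation factor below 2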
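test system = bacterial diaphorase enzyme (C. kluyveri) | quantity = enzyme 0.07 U/mL final | reagent = NADH substrate 0.114 mM plus resazurin dye 0.1 mM, final | incubation = 16 min enzyme reaction, ambient temperature | buffer or medium = HEPES pH 7.4 buffer with MgCl2 and Tween 20 | signal = fluorescence of resorufin, 544 nm excitation, 590 nm emission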
PMI act: activators of human phosphomannose isomerase; P34949; purified human PMI, coupled resazurin fluorescence, 20 min; stronger effect = higher value; 1 = vehicle control, 0 substrate-free wells; AID 1214; activation factor at 20 µM; 0.005% of 190,000 active;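 active = activation factor of 2 or more at 20 µM, relative to plate controls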
Target sequence (P34949 whole entry, looked up): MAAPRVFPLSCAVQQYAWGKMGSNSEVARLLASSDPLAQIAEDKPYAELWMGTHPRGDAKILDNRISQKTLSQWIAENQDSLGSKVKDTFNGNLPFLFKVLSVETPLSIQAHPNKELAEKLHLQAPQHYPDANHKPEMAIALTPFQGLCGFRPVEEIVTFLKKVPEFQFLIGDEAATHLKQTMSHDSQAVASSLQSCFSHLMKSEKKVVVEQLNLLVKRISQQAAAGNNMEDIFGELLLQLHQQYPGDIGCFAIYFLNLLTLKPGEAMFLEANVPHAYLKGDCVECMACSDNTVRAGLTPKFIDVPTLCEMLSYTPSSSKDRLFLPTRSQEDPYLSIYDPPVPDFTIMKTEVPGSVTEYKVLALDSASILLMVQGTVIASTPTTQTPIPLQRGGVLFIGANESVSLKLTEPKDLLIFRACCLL
L major viab: inhibitors of Leishmania major promastigote growth. Leishmania major promastigotes, resazurin fluorescence viability. inhibition, % at 10 µM. 9% of 200,000 active. AID 1063; in the data active = inhibition above about 50%;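 note: promastigotes grown with compound for 44 hours at 28 °C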
PMI act satM6P: PMI (human) activation, high substrate; P34949; coupled PMI enzyme assay, resazurin fluorescence, 20 min; stronger effect = higher value; 1 = untreated enzyme, 0 = substrate-free blank; activation factor at 20 µM; 0.34% of 190,000 active; AID 1216;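 active = activation factor of 2 or more at 20 µM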
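Material: human phosphomannose isomerase with PGI, G6PDH, diaphorase coupling enzymes. Quantity: 15 ng/mL PMI. Medium: HEPES pH 7.4 buffer with MgCl2 and Tween-20. Reagent: Near-saturating mannose-6-phosphate, 1.0 mM. Compound: 20 µM single dose. Times: enzyme reaction with compound 20 min at room temperature. Detection: resorufin fluorescence at Ex 544/Em 590 nm.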
L major 1uM: L. major promastigote growth inhibition, 1 uM repeat. 13% of 1,100 active. resazurin fluorescence, 48 h. shares compounds with L major viab. AID 1258. inhibition, % at 1 µM;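 active = inhibition above about 50% in both repeat tests, limit read from the data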
An asterisk follows results filed as active; x = not tested or not shown.

SMILES	WT yeast gro inh	Diaphorase act	PMI act	L major viab	PMI act satM6P	L major 1uM
COc1ccc(N2CCN(C(=O)C3(C)CC3(Cl)Cl)CC2)cc1 (stereo not given)	-10.1	0.9	1.1	-6.5	1	x
Cc1c(NS(=O)(=O)c2ccc(N3CCN(C)CC3)c([N+](=O)[O-])c2)c(=O)n(-c2ccccc2)n1C	0.5	1	0.9	-2.5	0.9	x
Cc1cc(C(F)(F)F)nn1CC(=O)Nc1ccc(Br)c2cccnc12	-2.0	0.8	1.1	96.4*	1	-13.7
CC(=O)c1c(-c2ccc(C)cc2)nc2c3ccccc3ccn12	8.1	0.8	0.9	58.5*	0.9	42.8
Cc1c(S(=O)(=O)N2CCOCC2)c(=O)n(C)c(=O)n1C	0.4	1	1	-3.8	1	x
Cc1c(C(=O)Nc2ccc(OC(F)(F)F)cc2)sc2nc3n(c(=O)c12)CCC3	-10.9	1	0.9	-3.5	1	x
COc1ccc2c(c1)OCC1=C2CCC2(C)C(=O)CC=C12 (stereo not given)	-5.9	0.6	1.1	51.8*	1.5	23.0
Nc1nn(-c2ccccc2)c(N)c1N=Nc1ccc2c(c1)OCO2	-9.3	0.9	1	87.2*	0.9	79.3*
O=C1/C(=C/c2ccc(O)cc2)SC(=S)N1Cc1cccnc1	3.2	1	0.9	60.2*	0.9	-13.4
Cc1nnc(N2CCCCC2)c2ccccc12	6.9	0.9	1	52.5*	0.9	2.2
COc1ccccc1/C=N/NC(=O)Cn1cnc([N+](=O)[O-])n1	-0.2	1	1.1	4.1	1	x
CCOC(=O)C1(CC2CCCCO2)CCN(C(=O)Nc2ccc(C(=O)OC)cc2)CC1 (stereo not given)	-4.5	0.8	0.9	2.7	0.9	x
COc1ccc(CC(=O)NNC(=O)c2cnccn2)cc1	8.4	0.7	0.8	-5.6	0.8	x
CNCCCC1c2ccccc2C=Cc2ccccc21	20.1	0.9	1	56.5*	0.9	-9.2
Nc1ccc(C(CC(=O)O)n2cccc2)cc1 (stereo not given)	-5.2	0.9	0.9	-1.5	0.8	x
COC(=O)Cc1c[nH]c2cccc(OCC(O)CN(Cc3ccccc3)C(C)C)c12 (stereo not given)	-2.7	1	1.2	98.0*	1.1	-14.1
COc1ccc(NC(=O)c2cc3c(=O)n4ccccc4nc3n2C)cc1OC	-14.3	1	1	-0.2	1	x
CC(C)(C)c1ccc(/C=N/NC(=S)NCc2ccccc2)cc1	-0.1	1	0.9	8.3	1.1	x
Clc1ccc(Nc2ccc(-n3ccnc3)nn2)cc1Cl	-8.2	0.9	0.9	50.6*	0.9	-3.0
COc1ccccc1CNc1nc2ccccc2n1CCN1CCCCC1	13.6	1	1	60.9*	1.1	8.9
COc1ccc(/C=c2\s/c(=C/C(=O)c3ccc(C)cc3)[nH]c2=O)cc1OC	-6.1	0.8	0.8	37.1	0.9	x
COc1ccc(C(=O)NC(=S)NNC(=O)c2cnccn2)cc1	-3.7	0.4	0.7	100.4*	1.1	5.5
O=C(COC(=O)c1cccnc1Cl)Nc1nc(-c2ccccc2)cs1	14.3	0.8	0.8	3.0	0.9	x
O=C(/C=C/c1ccc(Cl)cc1)N1CCN(c2c(Cl)cccc2[N+](=O)[O-])CC1	46.5	0.9	1	20.8	1	x
O=[N+]([O-])c1ccccc1S(=O)(=O)Oc1ccc(C(=S)N2CCOCC2)cc1	-18.7	0.9	0.9	81.3*	1.1	-21.5
SMILES	WT yeast gro inh	Diaphorase act	PMI act	L major viab	PMI act satM6P	L major 1uM
CCC1Oc2ccc(C)cc2N(CC(=O)NCCC2=CCCCC2)C1=O (stereo not given)	7.1	0.9	0.9	-4.0	0.9	x
Cc1cc(C)c(C(=O)c2ccc(C(=O)N(C(C)C)C(C)C)cc2)c(C)c1	10.7	0.9	0.9	85.5*	1	-11.1
O=S(=O)(c1ccc(-c2csc(-c3cccnc3)n2)cc1)N1CCCCC1	22.0	0.9	1.1	78.3*	1	39.5
CCCc1n[nH]c2c1/C(=N/O)CC(c1ccccc1)C2 (stereo not given)	-7.0	0.9	0.9	80.9*	0.9	59.1*
O=C(Nc1ccc(F)cc1F)N1CCCCC1c1cccnc1 (stereo not given)	-7.2	0.8	1	73.2*	1	9.8
O=[N+]([O-])c1ccc(-n2cnc3ccccc32)c([N+](=O)[O-])c1	28.1	0.7	1	99.6*	0.8	21.8
O=C(Nc1ncccc1Cl)C(Sc1ccccc1)c1ccccc1 (stereo not given)	15.8	0.8	1	3.6	0.9	x
COc1ccc(S(=O)(=O)Nc2cc(C(=O)NC(C)C)ccc2N2CCOCC2)cc1	3.4	0.9	1	2.3	1	x
O=C(c1cc2ccccc2o1)N1CCN(S(=O)(=O)c2cccs2)CC1	32.0	0.8	1	72.1*	1	-6.2
COc1ccc(/C(N)=N/O)cc1O	-18.0	0.9	1	19.2	1	x
COc1ccc2c(c1)-c1nc(/N=C/c3ccccc3O)sc1CC2	13.9	0.5	0.3	-5.7	0.2	x
CCN(CC)S(=O)(=O)c1ccc(N2CCOCC2)c(NC(=O)Cc2ccccc2)c1	-1.4	0.8	0.8	4.4	0.9	x
NC(=O)CN(N=Nc1cccc([N+](=O)[O-])c1)c1cccc([N+](=O)[O-])c1	-9.8	0.9	1	55.0*	1	28.0
O=C(CSc1nc2c(c(C(F)(F)F)n1)CCc1ccccc1-2)NCc1ccccc1	-13.3	0.8	0.9	-4.1	0.8	x
CCCNC(=O)OCCC12CC3CC(CC(C3)C1)C2	36.1	1	1	97.1*	0.9	-15.9
CCOC(=O)N1CCN(C(=O)CN(C2CCCCC2)S(=O)(=O)c2ccc(C)cc2)CC1	-3.4	1	0.9	33.5	0.9	x
CCCCNc1c(N)n(CCCC)c(=O)[nH]c1=O	-7.1	0.9	0.9	48.4	0.9	x
O=C(Nc1nc(-c2cccc([N+](=O)[O-])c2)cs1)C(c1ccccc1)c1ccccc1	37.0	0.9	0.9	58.6*	0.9	-2.3
CCOc1ccc(C2=Nc3ccccc3C(c3ccc(N4CCOCC4)cc3)=NN2)cc1	-9.7	0.6	0.6	62.5*	1.2	-2.3
Cc1[nH]c2ccccc2c1N=Nc1ccccc1C(=O)O	12.2	0.6	1.3	68.2*	1.2	-5.4
Cc1ccc(C(O)(COC(=O)C(C)C)COC(=O)C(C)C)c(O)c1	0.3	1.1	0.9	60.5*	1	-10.4
CCCCN1C2CCCC1CC(NC(=O)C1CCCCC1)C2 (stereo not given)	-3.2	0.8	1	87.6*	1	-7.7

Compound activity from PubChem.
